This passage reports EC50 and IC50 results from ChEMBL document CHEMBL1142060, “Dysoxylins A-D, tetranortriterpenoids with potent anti-RSV activity from Dysoxylum gaudichaudianum” (J Nat Prod, 2007).

Assay [1] has as its system Respiratory syncytial virus. The experiment in a line: Antiviral activity against RSV A2 in MA104 cells by CPE assay. It is filed as functional, organism-based. The conditions noted are these: human respiratory syncytial virus. In short, it runs like this: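 RSV strain A2 grown in MA-104 cells; cells passaged in MEM with 9% fetal bovine serum and 0.1% NaHCO3. Cytopathic-effect inhibition read-out. Activity expressed as 50% effective concentration (EC50) in µg/mL.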

Assay [2] deals with Respiratory syncytial virus. The experiment in a line: Antiviral activity against RSV A2 in MA104 cells by plaque reduction assay. It is filed as functional, organism-based. The conditions noted are these: human respiratory syncytial virus. In short, it runs like this: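 MA-104 monolayers infected with 200 PFU/well RSV A2, adsorbed 2.5 h at 37 °C in serum-free MEM. Inoculum removed and agarose overlay added; each compound dilution plated in duplicate. Plaques counted after 4 days and expressed as percent of control. EC50 (µg/mL) derived by regression of mean percent of control at each concentration.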

SMILES strings stand for the structures. In brackets after ≈: the same amount, converted by molar mass.

Take `CC(=O)O[C@H]1C[C@H]2[C@](C)(C3=CC[C@@H](C4COC(=O)C4)[C@@]31C)[C@H](OC(=O)c1ccccc1)[C@@H]1OC[C@]3(C)[C@H](O)C[C@H](OC(C)=O)[C@@]2(C)[C@@H]13` (stereo partly drawn) [DYSOXYLIN B]: the EC50 – broadly, the concentration that produces a half-maximal response – came out at 4 µg/mL (≈ 6.15 µM) in assay [1] and 30 µg/mL (≈ 46.1 µM) in assay [2]. Also, the figures for the IC50 in assay [1] and in assay [2] were 16 µg/mL (≈ 24.6 µM) and 7 µg/mL (≈ 10.8 µM), respectively.

For the compound `C/C=C(/C)C(=O)O[C@@H]1[C@@H]2OC[C@]3(C)[C@H](O)C[C@H](OC(C)=O)[C@@](C)([C@@H]23)[C@H]2C[C@H](OC(C)=O)[C@]3(C)C(=CC[C@H]3C3COC(=O)C3)[C@]12C` (stereo partly drawn) [DYSOXYLIN A], in assay [1], it took 2 µg/mL (≈ 3.18 µM) to reach a half-maximal effect (EC50) and inhibition was half-maximal at 150 µg/mL (≈ 239 µM) (IC50). Also, in assay [2], the EC50 amounted to 150 µg/mL (≈ 239 µM) and the half-maximal inhibitory concentration (IC50) (as a rule, the midpoint of a concentration-inhibition curve) was determined as 112 µg/mL (≈ 178 µM).

Regarding `NC(=O)c1ncn([C@@H]2O[C@H](CO)[C@@H](O)[C@H]2O)n1` [RIBAVIRIN], the EC50 was 3.6 µg/mL (≈ 14.7 µM) in assay [1] and 20 µg/mL (≈ 81.9 µM) in assay [2]. Moreover, the 50% inhibitory concentration (IC50) amounted to 180 µg/mL (≈ 737 µM) in assay [1] and 460 µg/mL (≈ 1880 µM) in assay [2].

On to `CCC(C)C(=O)O[C@@H]1[C@@H]2OC[C@]3(C)[C@H](O)C[C@H](OC(C)=O)[C@@](C)([C@@H]23)[C@H]2C[C@H](OC(C)=O)[C@]3(C)C(=CC[C@H]3C3COC(=O)C3)[C@]12C` (stereo partly drawn) [DYSOXYLIN C], for which, in assay [2], the concentration for a half-maximal effect (EC50) turned out to be 146 µg/mL (≈ 231 µM) and the midpoint of inhibition, the IC50, lay at 52 µg/mL (≈ 82.4 µM).

Regarding `CC(=O)O[C@H]1C[C@H]2[C@](C)(C3=CC[C@@H](C4COC(=O)C4)[C@@]31C)[C@H](OC(=O)/C=C(\C)C(C)C)[C@@H]1OC[C@]3(C)[C@H](O)C[C@H](OC(C)=O)[C@@]2(C)[C@@H]13` (stereo partly drawn) [DYSOXYLIN D], the figures for the EC50 in assay [1] and in assay [2] were 1 µg/mL (≈ 1.52 µM) and 40 µg/mL (≈ 60.9 µM), respectively. The IC50 is more than 200 µg/mL in assay [1] and 42 µg/mL (≈ 63.9 µM) in assay [2].
